Measurements taken from ChEMBL document CHEMBL2016515, “Triazoloamides as potent γ-secretase modulators with reduced hERG liability” (Bioorg Med Chem Lett, 2012).

Assays:
Gamma-secretase [1] = test: Inhibition of gamma secretase-mediated amyloid beta42 production in human SH-SY5Y cells overexpressing beta-APP C-terminal SPA4CT by electrochemiluminescent analysis; type: cell-based
Summary of the method: (§1)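 Each compound tested in at least two independent experiments; values reported in μM.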

Gamma-secretase [2] = test: Inhibition of gamma secretase-mediated amyloid beta40 production in human SH-SY5Y cells overexpressing beta-APP C-terminal SPA4CT by electrochemiluminescent analysis; type: cell-based; summary of the method: as §1
[3] = Inhibition of gamma-secretase-mediated notch intracellular domain cleavage in HeLa cells by luciferase reporter gene assay; type: cell-based
Summary of the method: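 Split-luciferase complementation: γ-secretase cleavage of NotchΔE frees NICD fused to N-terminal luciferase, which enters the nucleus and binds RBP-Jk fused to C-terminal luciferase. Total luminescence is read after adding luciferin to lysed cells. At least two independent experiments; values in μM.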

[4] = target: Voltage-gated inwardly rectifying potassium channel KCNH2 (Homo sapiens, UniProt Q12809)
Voltage-gated inwardly rectifying potassium channel KCNH2, sequence (Q12809 whole entry): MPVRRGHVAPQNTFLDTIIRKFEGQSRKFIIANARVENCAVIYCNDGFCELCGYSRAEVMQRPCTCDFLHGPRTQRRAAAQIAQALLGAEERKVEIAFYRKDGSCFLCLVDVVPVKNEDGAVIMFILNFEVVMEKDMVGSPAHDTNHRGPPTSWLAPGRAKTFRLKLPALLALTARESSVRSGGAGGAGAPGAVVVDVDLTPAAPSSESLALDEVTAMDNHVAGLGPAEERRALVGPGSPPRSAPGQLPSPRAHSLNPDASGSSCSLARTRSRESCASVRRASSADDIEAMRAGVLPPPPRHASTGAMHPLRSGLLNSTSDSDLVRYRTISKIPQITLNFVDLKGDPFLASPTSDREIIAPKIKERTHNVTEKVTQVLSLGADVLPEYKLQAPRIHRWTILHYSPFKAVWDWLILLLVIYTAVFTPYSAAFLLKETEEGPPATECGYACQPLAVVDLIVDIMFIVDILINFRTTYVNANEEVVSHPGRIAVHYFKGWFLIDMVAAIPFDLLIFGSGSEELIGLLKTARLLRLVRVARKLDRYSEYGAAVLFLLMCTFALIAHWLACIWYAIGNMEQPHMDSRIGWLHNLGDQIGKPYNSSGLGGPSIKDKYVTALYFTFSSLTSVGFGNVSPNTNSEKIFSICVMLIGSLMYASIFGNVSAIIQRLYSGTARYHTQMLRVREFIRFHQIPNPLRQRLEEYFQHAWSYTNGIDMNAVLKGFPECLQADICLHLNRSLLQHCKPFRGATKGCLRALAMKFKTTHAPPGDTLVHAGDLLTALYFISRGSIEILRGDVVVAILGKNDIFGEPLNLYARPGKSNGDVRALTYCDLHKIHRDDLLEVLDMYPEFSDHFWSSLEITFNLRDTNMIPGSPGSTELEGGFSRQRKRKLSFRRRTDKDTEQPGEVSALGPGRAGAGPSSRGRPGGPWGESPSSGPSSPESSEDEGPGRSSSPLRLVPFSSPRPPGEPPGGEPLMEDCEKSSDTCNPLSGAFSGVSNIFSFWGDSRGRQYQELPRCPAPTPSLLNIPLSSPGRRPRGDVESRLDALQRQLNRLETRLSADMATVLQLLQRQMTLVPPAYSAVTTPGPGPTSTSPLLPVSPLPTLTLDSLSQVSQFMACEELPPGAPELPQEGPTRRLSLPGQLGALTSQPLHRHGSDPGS

Row | Structure (SMILES) | IC50 (Gamma-secretase [1]) | IC50 (Gamma-secretase [2]) | IC50 [3] | IC50 [4]
1 | COc1cc(-c2cn(C3CCCCNC3=O)nn2)ccc1-n1cnc(C)c1 (racemic) | 4420 nM | > 10000 nM | > 50 µM | –
2 | COc1cc(-c2cn(C3CC[C@H]4CCCC[C@@H]4NC3=O)nn2)ccc1-n1cnc(C)c1 (mixture of isomers) | 620 nM | 3860 nM | > 50 µM | –
3 | COc1cc(-c2cn(CC(=O)N(Cc3ccccc3)Cc3ccccc3)nn2)ccc1-n1cnc(C)c1 | 370 nM | 4420 nM | > 50 µM | –
4 | COc1cc(-c2cn(CC(=O)N(c3ccccc3)c3ccccc3)nn2)ccc1-n1cnc(C)c1 | 1630 nM | > 10000 nM | – | –
5 | COc1cc(-c2cn(CC(=O)N(Cc3ccc(F)cc3)C3C4CC5CC(C4)CC3C5)nn2)ccc1-n1cnc(C)c1 (configuration not stated) | 240 nM | 1900 nM | > 50 µM | 0.25 µM
6 | COc1cc(-c2cn([C@H]3C[C@@H](C(F)(F)F)CCN(Cc4ccccc4)C3=O)nn2)ccc1-n1cnc(C)c1 | 80 nM | 420 nM | 40.8 µM | –
7 | COc1cc(-c2cn([C@H]3CCCCN(CC(F)(F)F)C3=O)nn2)ccc1-n1cnc(C)c1 | 300 nM | 2210 nM | > 50 µM | –
8 | COc1cc(-c2cn(CC(=O)NC3C4CC5CC(C4)CC3C5)nn2)ccc1-n1cnc(C)c1 (configuration not stated) | 680 nM | > 10000 nM | > 50 µM | –
9 | COc1cc(-c2cn(CC(=O)Nc3ccc4c(c3)OC(F)(F)O4)nn2)ccc1-n1cnc(C)c1 | 450 nM | 2070 nM | 29.6 µM | –
10 | COc1cc(-c2cn([C@H]3C[C@@H](C(C)(C)C)CCN(Cc4ccccc4)C3=O)nn2)ccc1-n1cnc(C)c1 | 80 nM | 420 nM | 40.1 µM | –
11 | COc1cc(-c2cn(C3CCCC(C(C)(C)C)NC3=O)nn2)ccc1-n1cnc(C)c1 (racemic) | 480 nM | 5120 nM | > 50 µM | –
12 | COc1cc(-c2cn(CC(=O)N(C3CCCCC3)C3CCCCC3)nn2)ccc1-n1cnc(C)c1 | 200 nM | > 10000 nM | 9 µM | –
13 | COc1cc(-c2cn(CC(=O)N(Cc3ccccc3)[C@H](C)c3ccccc3)nn2)ccc1-n1cnc(C)c1 | 230 nM | 3010 nM | > 50 µM | –
14 | COc1cc(-c2cn(CC(=O)N(CC(F)(F)F)c3cccc4ccccc34)nn2)ccc1-n1cnc(C)c1 | 90 nM | 410 nM | 45.1 µM | –
15 | COc1cc(-c2cn([C@H]3C[C@@H](C(C)(C)C)CCN(CC(C)(C)C)C3=O)nn2)ccc1-n1cnc(C)c1 | 130 nM | 840 nM | 20 µM | –
16 | COc1cc(-c2cn(C3CC(C4CCCCC4)CCNC3=O)nn2)ccc1-n1cnc(C)c1 (racemic) | 160 nM | 660 nM | 17 µM | 3.68 µM
17 | COc1cc(-c2cn(CC(=O)N(Cc3ccccc3)CC(F)(F)F)nn2)ccc1-n1cnc(C)c1 | 270 nM | 2430 nM | > 40 µM | –
18 | COc1cc(-c2cn(CC(=O)N([C@H](C)c3ccccc3)[C@H](C)c3ccccc3)nn2)ccc1-n1cnc(C)c1 | 430 nM | 5170 nM | > 50 µM | –

Row | Structure (SMILES) | IC50 (Gamma-secretase [1]) | IC50 (Gamma-secretase [2]) | IC50 [3] | IC50 [4]
19 | COc1cc(-c2cn([C@H]3C[C@@H](C(C)(C)C)CCN(CC(F)(F)F)C3=O)nn2)ccc1-n1cnc(C)c1 | 9 nM | 170 nM | 24.3 µM | –
20 | COc1cc(-c2cn(C3CC(C)(C)CCNC3=O)nn2)ccc1-n1cnc(C)c1 (racemic) | 1310 nM | 7420 nM | > 50 µM | 20.8 µM
21 | COc1cc(-c2cn(CC(=O)N(CC(F)(F)F)c3ccc4c(c3)CCC4)nn2)ccc1-n1cnc(C)c1 | 180 nM | 1250 nM | 24.6 µM | –
22 | COc1cc(-c2cn(CC(=O)N(CC(F)(F)F)c3ccc4c(c3)OC(F)(F)O4)nn2)ccc1-n1cnc(C)c1 | 160 nM | 1180 nM | 38.2 µM | –
23 | COc1cc(-c2cn([C@H]3C[C@@H](C(C)(C)C)CCN(CC45CC6CC(CC(C6)C4)C5)C3=O)nn2)ccc1-n1cnc(C)c1 | 240 nM | 1330 nM | > 50 µM | –
24 | COc1cc(-c2cn(CC(=O)Nc3cccc4ccccc34)nn2)ccc1-n1cnc(C)c1 | 610 nM | 4850 nM | 26.7 µM | > 10 µM
25 | COc1cc(-c2cn([C@H]3C[C@@H](C(F)(F)F)CCN(CC(F)(F)F)C3=O)nn2)ccc1-n1cnc(C)c1 | 20 nM | 210 nM | > 50 µM | –
26 | COc1cc(-c2cn([C@H]3C[C@@H](c4ccccc4)CCN(CC(F)(F)F)C3=O)nn2)ccc1-n1cnc(C)c1 | 20 nM | 150 nM | > 50 µM | –
27 | COc1cc(-c2cn(C3C(=O)NC4CCC3C4)nn2)ccc1-n1cnc(C)c1 (racemic) | 1090 nM | 9870 nM | > 50 µM | –
28 | COc1cc(-c2cn(C3CC(C(F)(F)F)CCNC3=O)nn2)ccc1-n1cnc(C)c1 (racemic) | 1270 nM | 9100 nM | > 50 µM | –
29 | COc1cc(-c2cn(C3CC([Si](C)(C)C)CCNC3=O)nn2)ccc1-n1cnc(C)c1 (racemic) | 330 nM | 1230 nM | 45.3 µM | –
30 | COc1cc(-c2cn([C@H]3C[C@@H]([Si](C)(C)C)CCN(Cc4ccccc4)C3=O)nn2)ccc1-n1cnc(C)c1 | 70 nM | 440 nM | 10.2 µM | –
31 | COc1cc(-c2cn(C3CC(C(F)(F)F)CNC3=O)nn2)ccc1-n1cnc(C)c1 (racemic) | 1110 nM | 6160 nM | > 50 µM | > 30 µM
32 | COc1cc(-c2cn(CC(=O)N(c3ccccc3)C3CCCCC3)nn2)ccc1-n1cnc(C)c1 | 620 nM | 8710 nM | – | –
33 | COc1cc(-c2cn([C@H]3CC[C@H](c4ccccc4)CN(Cc4ccccc4)C3=O)nn2)ccc1-n1cnc(C)c1 | 80 nM | 510 nM | 11.1 µM | –
34 | COc1cc(-c2cn(CC(=O)N3CCC(c4nc5ccccc5o4)CC3)nn2)ccc1-n1cnc(C)c1 | 940 nM | > 10000 nM | > 50 µM | 10.3 µM
35 | COc1cc(-c2cn([C@H]3C[C@@H](C(F)(F)F)CN(CC(F)(F)F)C3=O)nn2)ccc1-n1cnc(C)c1 | 290 nM | 1910 nM | > 50 µM | –
36 | COc1cc(-c2cn(CC(=O)N(CC(F)(F)F)c3ccc4ccccc4c3)nn2)ccc1-n1cnc(C)c1 | 80 nM | 660 nM | 48.5 µM | –
